The values that follow come from ChEMBL document CHEMBL2390938, “Synthesis and anti-inflammatory evaluations of β-lapachone derivatives” (Bioorg Med Chem, 2013).

In data set [1] the test system is RAW264.7. In words: Antiinflammatory activity in mouse RAW264.7 cells assessed as inhibition of LPS-induced nitric oxide production after 24 hrs by Griess assay. It is filed as functional, cell-based. Particulars: RAW264.7, 24 h. The method, boiled down: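 Nitrite in medium read by Griess reagent (1% sulfanilamide, 0.1% naphthylethylenediamine in 5% phosphoric acid) mixed 1:1 with medium for 5 min. Absorbance at 550 nm, quantified against a sodium nitrite standard in culture medium.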
Background: Griess reagent forms a coloured azo dye with nitrite.

Data set [2] concerns RAW264.7. In words: Cytotoxicity against mouse RAW264.7 cells assessed as cell viability after 24 hrs by MTS assay. Particulars: RAW264.7, 24 h. In kind it is cell-based. In outline: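 Cells seeded 5 × 10^4/well and exposed 24 h. MTS added, 1 h at 37 °C, absorbance read at 490 nm. Percent of control = Ab treated/Ab control × 100 (n = 3). IC50 is the concentration cutting absorbance by 50%, taken from the linear portion of the curve.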
For orientation: Tetrazolium dyes change colour on reduction, which living cells bring about.

Data set [3] is described as follows: Induction of nitric oxide scavenging activity assessed as nitrite level at 10 uM at room temperature after 60 mins by Griess assay in presence of light and SNP. It is filed as physicochemical. The settings on record: 1 h. The method, boiled down: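 Sodium nitroprusside 2.5 mM in PBS incubated alone or with compound (10 µM) in light at room temperature for 60 min. Nitrite then measured by Griess reaction. 1400 W (10 µM) as comparator.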

Data set [4] has as its system RAW264.7. In words: Antiinflammatory activity in mouse RAW264.7 cells assessed as inhibition of LPS-induced iNOS expression at 0.5 uM incubated for 2 hrs prior to LPS challenge measured after 24 hrs by Western blot analysis. It is filed as functional, cell-based. In outline:
(§1)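 Cells at 5 × 10^5/well, pretreated 2 h, then LPS 0.1 µg/mL for 24 h. Lysed in RIPA and protein assayed by Bradford. 20–50 µg separated on 8–15% SDS-PAGE and blotted to PVDF. Probed for murine iNOS or COX-2, HRP secondary, ECL detection, densitometry. Means + S.D. of 3 experiments in triplicate.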
On the technique in general: Immunoblotting shows a protein as a band on a membrane.

In data set [5] the test system is RAW264.7. In words: Antiinflammatory activity in mouse RAW264.7 cells assessed as inhibition of LPS-induced COX-2 expression at 0.5 uM incubated for 2 hrs prior to LPS challenge measured after 24 hrs by Western blot analysis. It is filed as functional, cell-based. The method, boiled down: as §1
Data set [6] relates to RAW264.7. In words: Antiinflammatory activity in mouse RAW264.7 cells assessed as inhibition of LPS-induced iNOS expression at 0.5 to 2 uM incubated for 2 hrs prior to LPS challenge measured after 24 hrs by Western blot analysis. In kind it is functional, cell-based. The method, boiled down:
as §1

For data set [7], the system named is RAW264.7. In words: Antiinflammatory activity in mouse RAW264.7 cells assessed as downregulation of LPS-induced iNOS mRNA expression at 2 uM incubated for 2 hrs prior to LPS challenge measured after 9 hrs by RT-PCR analysis. It is filed as functional, cell-based. In outline: (§2)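 Cells at 5 × 10^5/well, pretreated 2 h, then LPS 0.1 µg/mL for 9 h. Total RNA isolated with Trizol. 1 µg RNA reverse-transcribed with oligo dT primers. Amplicons run on 3% agarose gel, band intensity normalized to GAPDH. Means + S.D. of 3 experiments in triplicate.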

Data set [8] deals with RAW264.7. In words: Antiinflammatory activity in mouse RAW264.7 cells assessed as inhibition of LPS-induced COX-2 expression at 0.5 to 2 uM incubated for 2 hrs prior to LPS challenge measured after 24 hrs by Western blot analysis. In kind it is functional, cell-based. The method, boiled down: as §1
For data set [9], the system named is RAW264.7. In words: Antiinflammatory activity in mouse RAW264.7 cells assessed as inhibition of LPS-induced iNOS expression incubated for 2 hrs prior to LPS challenge measured after 24 hrs by Western blot analysis. In kind it is functional, cell-based. In outline: as §1
Data set [10] deals with RAW264.7. In words: Antiinflammatory activity in mouse RAW264.7 cells assessed as downregulation of LPS-induced iNOS mRNA expression incubated for 2 hrs prior to LPS challenge measured after 9 hrs by RT-PCR analysis. In kind it is functional, cell-based. The method, boiled down: as §2
In data set [11] the test system is RAW264.7. In words: Antiinflammatory activity in mouse RAW264.7 cells assessed as inhibition of LPS-induced MMP-9 expression incubated for 2 hrs prior to LPS challenge measured after 24 hrs by gelatin zymographic analysis. In kind it is functional, cell-based. In outline: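 Cells plated 16–18 h, then treated with LPS 0.1 µg/ml plus compound (0.5, 1.0, 2.0 µM). Medium collected at 24 h and concentrated. Run on 7.5% acrylamide gel containing 2 mg/ml gelatin. Gel renatured in Triton X-100, then buffer overnight at 37 °C, developed 16–18 h in Tris pH 7.5/NaCl/CaCl2. Coomassie stain. MMP-9 band scanned, expressed as % of control.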

The target in data set [12] is Transcription factor p65 (Mus musculus) (UniProt Q04207). In words: Inhibition of NFkappaB p65 nuclear translocation in LPS-stimulated mouse RAW264.7 cells after 24 hrs by DAPI staining-based laser confocal immunofluorescent microscopic analysis. In kind it is cell-based. The method, boiled down: (§3)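 Cells grown on glass coverslips 24 h, then given LPS 0.1 µg/mL and/or compound 0.5 µM. Fixed in 4% paraformaldehyde, permeabilized with 0.2% Triton X-100. Anti-p65 antibody applied 24 h, then Alexa 568 secondary 1 h. Nuclei stained with DAPI. Imaged by confocal microscopy.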
Sequence of Transcription factor p65 (Mus musculus) (Q04207 whole entry): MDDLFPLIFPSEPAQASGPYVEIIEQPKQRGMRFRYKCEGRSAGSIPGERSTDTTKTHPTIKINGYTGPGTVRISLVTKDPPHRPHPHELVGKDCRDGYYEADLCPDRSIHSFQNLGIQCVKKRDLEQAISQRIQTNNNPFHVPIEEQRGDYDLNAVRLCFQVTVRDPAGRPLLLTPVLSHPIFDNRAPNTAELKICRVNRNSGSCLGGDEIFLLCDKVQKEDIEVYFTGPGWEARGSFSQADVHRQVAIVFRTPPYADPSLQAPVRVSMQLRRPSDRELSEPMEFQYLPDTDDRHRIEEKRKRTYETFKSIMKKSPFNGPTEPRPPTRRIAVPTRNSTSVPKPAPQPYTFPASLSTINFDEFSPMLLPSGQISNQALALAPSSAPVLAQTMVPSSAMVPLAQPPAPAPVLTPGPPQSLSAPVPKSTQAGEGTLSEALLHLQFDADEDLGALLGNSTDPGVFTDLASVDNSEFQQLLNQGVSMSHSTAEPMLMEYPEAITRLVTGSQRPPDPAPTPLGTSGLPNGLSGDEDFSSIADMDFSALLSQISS

For data set [13], the system named is RAW264.7. In words: Antiinflammatory activity in mouse RAW264.7 cells assessed as downregulation of LPS-induced TNFalpha expression incubated for 2 hrs prior to LPS challenge measured after 24 hrs by ELISA. It is filed as functional, cell-based. In outline: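 Cells seeded 5 × 10^5/well, pretreated 2 h with compound (0.5, 1.0, 2.0 or 5.0 µM), then LPS 0.1 µg/mL for 24 h. TNF-α measured in culture medium by ELISA kit. Means + S.D. of 3 separate experiments in triplicate.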

The test system of data set [14] is RAW264.7. In words: Antiinflammatory activity in mouse RAW264.7 cells assessed as inhibition of LPS-induced COX-2 expression incubated for 2 hrs prior to LPS challenge measured after 24 hrs by Western blot analysis. In kind it is functional, cell-based. In outline: as §1
Data set [15] concerns the target T1, MAP kinase p38 (Mus musculus) (UniProt P47811+O08911+Q9WUI1+Q9Z1B7). In words: Inhibition of p38 MAPK phosphorylation in mouse RAW264.7 cells at 0.5 to 2 uM by Western blot analysis. In kind it is cell-based. In outline:
(§4)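 Cells at 5 × 10^5/well, pretreated 2 h, then LPS 0.1 µg/mL for 24 h. 15 µg lysate protein run on 8% SDS-PAGE. p38 and p-p38 detected by Western blot with densitometry. Relative density = p-p38/β-actin. Means + S.D. of 3 experiments in triplicate.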

The target of data set [16] is T1, MAP kinase p38 (Mus musculus). In words: Inhibition of p38 MAPK phosphorylation in LPS-induced mouse RAW264.7 cells incubated for 2 hrs prior to LPS challenge measured after 24 hrs by Western blot analysis. It is filed as cell-based. The method, boiled down: as §4
The target in data set [17] is Transcription factor p65 (Mus musculus) (UniProt Q04207). In words: Inhibition of NFkappaB p65 nuclear translocation in mouse RAW264.7 cells after 24 hrs by DAPI staining-based laser confocal immunofluorescent microscopic analysis. In kind it is cell-based. In outline: as §3
The subject of data set [18] is RAW264.7. In words: Antiinflammatory activity in mouse RAW264.7 cells assessed as inhibition of LPS-induced PGE2 production. In kind it is functional, cell-based.

The structures appear in SMILES notation. Active and inactive are the calls of the source. No cut-off for these calls is given here.

As for `COc1ccc(OC2=CC(=O)/C(=N\O)c3ccccc32)cc1`, the IC50 in the data set with RAW264.7 [1] came out at 1290 nM; in the data set on RAW264.7 [2], 20600 nM. The Activity entry in [3] is on record as “Not Active”. Moreover, the inhibition result in the data set on RAW264.7 [4] and in the data set on RAW264.7 [5] was “Active” in each case.

As for `O=C1C=C(Nc2ccccc2)c2ccccc2/C1=N/O`, the half-maximal inhibitory concentration (IC50) was 630 nM with RAW264.7 [1] and 1670 nM with RAW264.7 [2].

`CC(=N)NCc1cccc(CN)c1` [1400W]: the IC50 was determined as 200 nM with RAW264.7 [1] and 47500 nM in the data set on RAW264.7 [2]. Further, the inhibition entry in the data set with RAW264.7 [6] and with RAW264.7 [8] was “Active” throughout. Besides, the Activity result in data set [3] is recorded as “Not Active”. Also, the result with RAW264.7 [7] was Active.

On to `COc1ccc(NC2=CC(=O)/C(=N\O)c3ccccc32)cc1`, for which the IC50 was 870 nM in the data set on RAW264.7 [1] and 4690 nM in the data set with RAW264.7 [2].

As to `O=C1C=C(Oc2ccccc2)c2ccccc2C1=O`, the figures for the IC50 with RAW264.7 [1] and in the data set on RAW264.7 [2] were 850 nM and 28500 nM, respectively. In addition, the Activity result in data set [3] was “Not Active”. The inhibition result in the data set with RAW264.7 [4] and in the data set on RAW264.7 [5] was “Active” throughout.

`COc1ccc(OC2=CC(=O)C(=O)c3ccccc32)cc1`: the inhibition result (with RAW264.7 [9]; with RAW264.7 [11]; in the data set with RAW264.7 [14]; in data set [16]) was “Dose-dependent effect” throughout. Further, the IC50 in the data set with RAW264.7 [1] came to 740 nM; with RAW264.7 [2], 31700 nM. For the same compound, the figures for the Activity entry (in the data set on RAW264.7 [10]; in [3]; with RAW264.7 [13]) were “Dose-dependent effect”, “Not Active” and “Dose-dependent effect”, respectively. In addition, in data set [12], the inhibition result was “Active”. Moreover, in data set [15], the inhibition result is “inactive”.

In the case of `COc1ccc(NC2=CC(=O)C(=O)c3ccccc32)cc1`, the half-inhibitory concentration (IC50) stood at 810 nM with RAW264.7 [1] and 1840 nM in the data set on RAW264.7 [2].

As to `Nc1ncnc2c1ncn2[C@@H]1O[C@H](CO)C[C@H]1O`, the inhibition result in data set [17] was “Active”.

As to `COc1ccc(-c2nc3c4ccoc4c4ccccc4c3[nH]2)cc1`, the 50% inhibitory concentration (IC50) in the data set on RAW264.7 [18] came to 47 nM.

As to `CC1(C)CCC2=C(O1)c1ccccc1C(=O)C2=O` [LAPACHONE], the inhibition entry (with RAW264.7 [9]; with RAW264.7 [11]; in the data set on RAW264.7 [14]; in data set [16]) was “Dose-dependent effect” throughout. Also, the IC50 amounted to 470 nM with RAW264.7 [1] and 4060 nM with RAW264.7 [2]. Also, the Activity result is “Dose-dependent effect” with RAW264.7 [10], “Not Active” in data set [3] and “Dose-dependent effect” in the data set on RAW264.7 [13].

One may read the IC50 as the concentration that gives 50% inhibition.
